LYP inh 2: PTPN22 phosphatase inhibitors, primary screen, biochemical, DiFMUP fluorescence, 2 µM; Tyrosine-protein phosphatase non-receptor type 22 (Homo sapiens), Q9Y2R2; recombinant LYP catalytic domain; inhibition, % at 2 µM; hit rate 0.21% among 96,000;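 active = inhibition at 2 µM at or above a set limit, the screen mean plus 3 SD, cut at about 24% in these data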;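 also: 0% = DMSO with enzyme and 100% = enzyme fully blocked by orthovanadate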
LYP act: LYP phosphatase activators, primary screen, biochemical, DiFMUP fluorescence, 2 µM | Tyrosine-protein phosphatase non-receptor type 22 (Homo sapiens), Q9Y2R2 | recombinant LYP; 0 = plate median, 100 = signal doubled | activation, % at 2 µM | hit rate 0.11% among 96,000;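 active = activation at 2 µM above a set limit, the mean plus 5 SD, cut at about 37% in these data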
Pyk2 oligo antag: antagonists of Pyk2 self-association, primary screen, Q293 cells, FERM NanoBiT luminescence, HTS; stronger effect = lower value; z-score (the deposit names both 25 µM and 10 µM); hit rate 0.83% among 99,000;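 active = Z-score of -3 or lower, scaled per plate to the spread of control and sample wells; inactive = z-score above -3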;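 also: negative z-score means lost luminescence so less FERM oligomerization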
Rev-RRE block: HIV-1 Rev-RRE binding inhibitors, primary screen, biochemical, FRET, protein-RNA interaction. P05866. Rev peptide-RRE RNA binding. inhibition, % at 8 µM. hit rate 0.79% among 97,000. AID 704, 2007;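 active = inhibition above the screen-wide mean plus 3 SD, cut at about 35% in these data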;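 also: 0% = median DMSO wells and 100% = median Neomycin B control wells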
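Test system: Cy5-tagged RRE RNA duplex with fluorescein-tagged Rev peptide | Read-out: % inhibition of FRET ratio versus controls | Probe or stimulus: Labelled Rev peptide | Incubation: 5 min RNA-compound premix plus 15 min binding step, 25 °C | Technique: FRET fluorescence readout | Benchmarks: DMSO low control, neomycin B high control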
* = called active by the depositor; [ ] = remark or other dose. Rows were chosen to be rich in hits. Some 1.8% of all compounds tested hit in one or more screens of this group.

`COc1cc(C2C(C#N)=C(N)Oc3cc(N(C)C)ccc32)cc2c1OCO2` (configuration not stated) gave LYP inh 2 1.2, LYP act -2.7, Pyk2 oligo antag -2.08 and Rev-RRE block 92.3*[fluorescence artefact?].
`CCOC(=O)N1CCC(NC(=O)c2cccc3c2C(=O)N(Cc2cccnc2)C3)CC1` gave Pyk2 oligo antag 0.37.
`COc1ccnc(Nc2ccc(C)c(C)c2)c1C#N` gave LYP inh 2 -1.3, LYP act 4.5, Pyk2 oligo antag 0.68 and Rev-RRE block 5.9.
COc1cccc(-c2nnc3sc(-c4ccccc4)nn23)c1 was read as Pyk2 oligo antag -0.14.
Screening CC(=O)NC1CC2CCCC(C1)N2C(=O)Nc1ccccc1 (configuration not stated) returned LYP inh 2 59.5*, LYP act -58.8, Pyk2 oligo antag -0.29 and Rev-RRE block 3.3.
Cc1cccc(N2CCN(C(=O)CCCSc3nc4ccccc4[nH]3)CC2)c1C was read as LYP inh 2 2.3, LYP act -2.4, Pyk2 oligo antag -0.61 and Rev-RRE block 3.0.
For CCCCCCc1cc2cc(-c3nnc(-c4ccccc4O)o3)c(=O)oc2cc1O the results were Pyk2 oligo antag -1.66.
For COc1ccccc1-n1c(SCC(=O)NC(C)(C)C)nc(O)cc1=O the results were LYP inh 2 -18.1, LYP act 14.8, Pyk2 oligo antag 0.01 and Rev-RRE block 2.1.
CCCCCC(C)n1[nH]c(=O)cc1N (configuration not stated) was read as LYP inh 2 -9.6, LYP act 10.9, Pyk2 oligo antag -0.23 and Rev-RRE block -4.7.
Screening CCn1c(C)c(C(C)=O)c(N2CCN(c3ccccc3)CC2)nc1=S returned LYP inh 2 3.3, LYP act -2.3, Pyk2 oligo antag 0.1 and Rev-RRE block 42.3*.
COC(=O)C1CSc2[nH]c(=O)sc2C1c1ccccc1 (configuration not stated) was read as LYP inh 2 -5.5, LYP act 6.1, Pyk2 oligo antag -0.17 and Rev-RRE block 78.5*.
For COc1ccc(S(=O)(=O)Nc2ccc3ccccc3c2)cc1C the results were LYP inh 2 5.2, LYP act -6.1, Pyk2 oligo antag -3.23* and Rev-RRE block 10.8.
For c1cnc2ccc(C(c3nnnn3C3CCCC3)N3CCN(c4nc5ccccc5s4)CC3)cc2c1 (configuration not stated) the results were LYP inh 2 1.0, LYP act -2.2, Pyk2 oligo antag -1.73 and Rev-RRE block -0.8.
Screening COc1ccc(Nc2ncc(C(=O)N3CCN(Cc4ccccc4)CC3)c3ccccc23)cc1 returned LYP inh 2 6.9, LYP act -5.3, Pyk2 oligo antag -3.51* and Rev-RRE block -0.5.
Screening O=C(COC(=O)Cc1ccc(Cl)cc1Cl)Nc1ccccc1OC(F)F returned Pyk2 oligo antag 1.43.
For COc1ccc(C2=NOC3(CC(=O)N(c4ccc5ccccc5c4)C3=O)C2)c(OC)c1 (configuration not stated) the results were LYP inh 2 -3.7, LYP act 7.3, Pyk2 oligo antag 0.14 and Rev-RRE block -2.2.
For COc1cc(-c2nc(-c3ccc4c(c3)-c3ccccc3S4(=O)=O)c(-c3ccccc3)[nH]2)cc(OC)c1OC the results were LYP inh 2 10.8, LYP act -8.2, Pyk2 oligo antag -3.05* and Rev-RRE block 0.1.
Screening COc1ccccc1/C=C\C=N\n1c(C2CCCCC2)n[nH]c1=S returned LYP inh 2 24.9*, LYP act -22.1, Pyk2 oligo antag -2.83 and Rev-RRE block 0.1.
CC(=Nc1cccc(C)c1)c1sc2ccccc2c1O was read as LYP inh 2 -6.3, LYP act 10.1, Pyk2 oligo antag 0.15 and Rev-RRE block 25.1.
Cc1onc(-c2c(F)cccc2Cl)c1C(=O)Nc1nnc(-c2ccccc2)s1 was read as LYP inh 2 6.3, LYP act -4.5, Pyk2 oligo antag -3.06* and Rev-RRE block 9.5.
`O=S(=O)(c1ccccc1)N1CCN(c2cc(-c3ccccc3)nc3ncnn23)CC1` gave LYP inh 2 8.1, LYP act -4.9, Pyk2 oligo antag -3.79* and Rev-RRE block 9.6.
Screening C/C(=N\O)c1ccccc1C(=O)O returned LYP inh 2 6.9, LYP act -7.7, Pyk2 oligo antag -3.28* and Rev-RRE block 5.3.
CCCCN(CC)C(=O)Cn1c(=O)sc2ccccc21 was read as LYP inh 2 6.8, LYP act -6.0, Pyk2 oligo antag -0.22 and Rev-RRE block 4.6.
Screening N#CCCn1cc(/C=C(\C#N)c2nc3ccccc3s2)c(-c2ccc(F)cc2)n1 returned LYP inh 2 4.5, LYP act -4.6, Pyk2 oligo antag -0.73 and Rev-RRE block 8.9.
Screening CCOC(=O)c1ccccc1NC(=O)COc1cc(=O)n(CC)c2ccccc12 returned LYP inh 2 16.4, LYP act -15.9, Pyk2 oligo antag -4.16* and Rev-RRE block 8.4.
For Cc1nn(-c2ccccc2)c2sc(C(=O)OC3CCOC3=O)cc12 (configuration not stated) the results were LYP inh 2 -5.9, LYP act 1.6, Pyk2 oligo antag -0.54 and Rev-RRE block 10.2.
Screening Cc1c(NC(=O)Cn2nc(C(=O)O)c3ccccc3c2=O)c(=O)n(-c2ccccc2)n1C returned LYP inh 2 1.2, LYP act -4.3, Pyk2 oligo antag -4* and Rev-RRE block 5.0.
`Cc1ccc(CSC2=Nc3ccccc3C3=NC(CC(=O)NCc4ccco4)C(=O)N23)cc1` (configuration not stated) gave LYP inh 2 24.3*, LYP act -19.5, Pyk2 oligo antag 1.09 and Rev-RRE block 7.3.
`C=CCn1c(SCC(=O)c2cccs2)nc2sc(CC)cc2c1=O` gave LYP inh 2 -6.5, LYP act 4.8, Pyk2 oligo antag -3.23* and Rev-RRE block 17.2.
For Cc1ccccc1Oc1ccc(S(=O)(=O)NCCC(=O)O)cc1 the results were LYP inh 2 -14.9, LYP act 11.0, Pyk2 oligo antag -3.51* and Rev-RRE block 0.0.
CCCOc1ccc(C2C(C(=O)OC)=CN(CCOC)C=C2C(=O)OC)cc1 was read as LYP inh 2 -3.9, LYP act 2.1, Pyk2 oligo antag -3.46* and Rev-RRE block -3.2.
`CC(C)CC(c1nnnn1Cc1cccs1)N1CCN(c2nc3ccccc3s2)CC1` (configuration not stated) gave LYP inh 2 5.8, LYP act -6.4, Pyk2 oligo antag -3.57* and Rev-RRE block 3.3.
`COc1ccc(N/C(=C(/C(Cl)=C(Cl)Cl)[N+](=O)[O-])n2nnc3ccccc32)cc1OC` gave LYP inh 2 -4.6, LYP act 5.1 and Rev-RRE block 38.3*.
Screening CCOC(=O)c1c(NC(C)=O)sc2c1CCC(C=O)=C2Sc1ccccc1 returned LYP inh 2 4.8, LYP act -4.9, Pyk2 oligo antag -3.51* and Rev-RRE block 8.9.
